Laboratory results: ChEMBL document CHEMBL1143412, “RSV604, a novel inhibitor of respiratory syncytial virus replication” (Antimicrob Agents Chemother, 2007)

What was measured:
[1] = test system: Respiratory syncytial virus; assay: Drug resistance, ratio of EC50 for plaque picked RSV604-resistant RSV RSS from passage 2 to EC50 for DMSO-passaged wild type RSV RSS; type: functional
[2] = test system: Respiratory syncytial virus; assay: Antiviral activity against RSV RSS infected human Hep2 cells after 5 days by plaque reduction assay; type: functional, organism-based; conditions: HEp-2, 120 h
Method in brief: (§1)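 HEp-2 monolayers in six-well plates infected with 0.2 ml of 500 PFU/ml virus. After 2 h, overlaid with DMEM, 2% FBS, 0.6% agarose plus compound dilution series. Incubated 5 days, formaldehyde-fixed, plaques stained with methylene blue or immunostained and counted. Activity expressed as percent of plaques in untreated infected wells.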

[3] = test system: Respiratory syncytial virus; assay: Antiviral activity against plaque picked A-33903-resistant RSV RSS from passage 2 in human Hep2 cells by plaque reduction assay; type: functional, organism-based; conditions: HEp-2; method in brief: as §1
[4] = test system: Respiratory syncytial virus; assay: Drug resistance, ratio of EC50 for plaque picked A-33903-resistant RSV RSS from passage 2 to EC50 for DMSO-passaged wild type RSV RSS; type: functional
[5] = test system: Respiratory syncytial virus; assay: Antiviral activity against RSV A2 infected human Hep2 cells after 5 days by plaque reduction assay; type: functional, organism-based; conditions: A2, HEp-2, 120 h; method in brief: as §1
[6] = test system: Respiratory syncytial virus; assay: Antiviral activity against RSV B infected human Hep2 cells after 5 days by plaque reduction assay; type: functional, organism-based; conditions: HEp-2, 120 h; method in brief: as §1
[7] = test system: Respiratory syncytial virus; assay: Antiviral activity against RSV Long infected human Hep2 cells after 5 days by plaque reduction assay; type: functional, organism-based; conditions: HEp-2, 120 h; method in brief: as §1
[8] = test system: Respiratory syncytial virus; assay: Antiviral activity against plaque picked RSV604-resistant RSV RSS from passage 2 in human Hep2 cells by plaque reduction assay; type: functional, organism-based; conditions: HEp-2; method in brief: as §1
[9] = Therapeutic index, CC50 for human Hep2 cells to EC50 for RSV RSS; type: cell-based, HEp-2; conditions: read-out: Ratio CC50/EC50
Method in brief: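 Ratio of CC50 from uninfected HEp-2 XTT control plates to EC50 from RSV RSS-infected XTT plates, both read after 6 days.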

[10] = Cytotoxicity against RSV RSS infected human Hep2 cells after 6 days by XTT assay; type: cell-based, HEp-2
[11] = test system: Respiratory syncytial virus; assay: Antiviral activity against DMSO-passaged wild type RSV RSS infected human Hep2 cells by plaque reduction assay; type: functional, organism-based; conditions: HEp-2; method in brief: as §1
[12] = Cytotoxicity against RSV RSS infected human Hep2 cells up to 50 uM after 6 days by XTT assay; type: cell-based; conditions: hep-2, 144 h
Method in brief: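 Uninfected cell-control plates run in parallel with the RSV XTT assay. HEp-2 cells at 4 × 10³ per well in DMEM/10% FBS, serial compound dilutions with 0.5% DMSO, 6 days. Viability by XTT. CC50 is the concentration giving 50% compound-induced cell death.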

[13] = test system: Respiratory syncytial virus; assay: Antiviral activity against RSV RSS infected human Hep2 cells assessed as reduction of viral antigen synthesis after 3 days by ELISA; type: functional, organism-based; conditions: HEp-2, 72 h
Method in brief: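 HEp-2 cells seeded at 5 × 10³ per well in DMEM/10% FBS for 24 h, infected with RSV RSS at MOI about 0.02, serial compound dilutions for 3 days. Cells fixed and permeabilised in methanol-acetone, blocked in milk-Tween. Probed with mouse anti-RSV monoclonal then HRP anti-mouse. Developed with o-phenylenediamine/H2O2, absorbance […].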

[14] = test system: Respiratory syncytial virus; assay: Antiviral activity against RSV RSS infected human Hep2 cells assessed as inhibition of virus-induced cell death after 6 days by XTT assay; type: functional, organism-based; conditions: HEp-2, 144 h
Method in brief: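 HEp-2 cells seeded at 4 × 10³ per well in DMEM with 10% FBS, infected next day with RSV RSS dosed to give about 80% cytopathic effect by day 6. Serial compound dilutions (top 10 μM, 0.5% DMSO) present throughout. Viability read by XTT reduction after 6 days. EC50 taken as 50% reduction in virus-induced cell death.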

Structure (SMILES)	fold change (FC) [1]	EC50 [2] [µM]	EC50 [3] [µM]	fold change (FC) [4]	EC50 [5] [µM]	EC50 [6] [µM]	EC50 [7] [µM]	EC50 [8] [µM]	selectivity ratio [9]	CC50 at 144 h [10] [µM]	EC50 [11] [µM]	Activity [12]	EC50 [13] [µM]	EC50 [14] [µM]
CC(=O)NC1N=C(c2ccccc2)c2ccccc2NC1=O (stereo unspecified)	>12.3	9.7	27.6	3.1	15.1	3.5	7.2	> 100	> 5	> 50	8.1	Non-toxic	10.1	9.6
COc1ccccc1C(=O)NC1N=C(c2ccccc2)c2ccccc2NC1=O (stereo unspecified)	–	1.4	–	–	1.2	–	1.2	–	> 16	> 50	–	–	1.1	3
COc1cc([N+](=O)[O-])ccc1C(=O)N[C@H]1N=C(c2ccccc2)c2ccccc2NC1=O	–	0.8	1.3	3.3	–	0.23	0.57	–	> 55	> 50	0.4	–	0.5	0.9
